Source: PubChem BioAssay (several laboratories)
The list is not random: actives were taken first. Their share in the collection is about 2.9%.
Runt-SMMHC FRET – inhibitors of human RUNX1 Runt domain binding to CBFb-SMMHC. Q01196+Q13951. Cerulean-Runt/Venus-CBFb-SMMHC FRET ratio 530/480, 1 h. inhibition, % at 20 µM. actives 0.74% (n = 220,000);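 active = mean inhibition across duplicate retests at 20 µM reaching about 50%, limit read from the data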;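 also: 0% = DMSO wells and 100% = wells with excess untagged CBFb-SMMHC; inhibitors lower the FRET ratio by blocking Runt binding to CBFb-SMMHC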
Wee1 degr inh – inhibitors of human Wee1 degradation; P30291; reporter increase, % at 5 µM; actives 1.2% (n = 220,000); HeLa Luc-Wee1K328M stability, luciferase luminescence; 100% = proteasome inhibitor MG132 effect; AID 1321;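 active = activation above the mean of all tested compounds plus 3 SD, set per screening run, cut at about 8.8% in these data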;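 also: cells exposed to compound for 20 h before luminescence read; 0% = DMSO alone and 100% = MG132 at 30 µM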
Target sequence (P30291 whole entry K328M): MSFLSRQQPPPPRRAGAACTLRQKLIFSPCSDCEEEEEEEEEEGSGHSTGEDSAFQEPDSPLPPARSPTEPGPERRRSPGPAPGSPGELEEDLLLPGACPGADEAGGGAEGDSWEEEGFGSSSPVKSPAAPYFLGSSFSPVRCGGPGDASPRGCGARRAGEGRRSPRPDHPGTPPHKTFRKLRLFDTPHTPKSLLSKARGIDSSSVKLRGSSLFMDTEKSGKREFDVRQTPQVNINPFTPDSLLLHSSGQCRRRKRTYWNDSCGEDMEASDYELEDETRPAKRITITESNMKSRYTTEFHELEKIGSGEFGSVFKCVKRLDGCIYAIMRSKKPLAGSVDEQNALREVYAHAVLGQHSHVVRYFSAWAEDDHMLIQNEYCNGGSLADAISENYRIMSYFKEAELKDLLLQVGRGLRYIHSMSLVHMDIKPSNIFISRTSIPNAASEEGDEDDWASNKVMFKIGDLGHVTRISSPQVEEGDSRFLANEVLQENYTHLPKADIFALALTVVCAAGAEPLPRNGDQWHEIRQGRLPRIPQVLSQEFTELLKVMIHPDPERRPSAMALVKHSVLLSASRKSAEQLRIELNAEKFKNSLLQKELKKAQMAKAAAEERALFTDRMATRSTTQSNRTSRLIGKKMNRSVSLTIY
Runt-CBFb FRET – Runt domain-CBFb interaction inhibition; Q01196+Q13951; Cerulean-Runt/Venus-CBFb FRET ratio 530/480, 1 h; inhibition, % at 20 µM; actives 0.46% (n = 220,000); AID 1496;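 active = inhibition over about 50% at 20 µM in the single-dose screen, limit read from the data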;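 also: 0% = DMSO wells and 100% = excess unlabeled CBFb competitor control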
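Measured by: fluorescence energy transfer, 422 nm excitation, 530/480 nm emission; test system: Cerulean-tagged RUNX1 Runt domain (FRET donor) fusion protein; buffer or medium: Tris pH 7.5 buffer with BSA; compound: one dose, 20 µM compound, 1% DMSO; times: two 1 h room-temperature incubations shielded from light; benchmarks: unlabeled CBFb 5 µM, positive control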
RanGTP-Imp inh – inhibitors of RanGTP-importin-beta interaction, primary screen, biochemical, FRET, CFP-Ran, YFP-importin-beta, homogeneous | cell-free CFP-Ran/YFP-importin-beta FRET ratio | inhibition, % (test concentration not listed) | actives 1.1% (n = 300,000);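 active = more than half of the replicate wells show a fall in the fluorescence ratio signal beyond about 16%, limit read from the data, passing the limit was not always enough; inconclusive = exactly half of the replicate wells pass the set limit; inactive = fewer than half of replicates pass the limit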;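 also: 0% = DMSO wells and 100% = Ran loaded with GDP instead of GTP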
AI-2 QS mod – modulators of Vibrio harveyi AI-2 quorum sensing system | Vibrio harveyi JMH597 AI-2 luminescence/OD600 ratio, 9 h; stronger effect = lower value; strain lacks LuxN and CqsS sensors; 0 = neutral-control median | activity change, % at 7.5 µM | actives 0.4% (n = 300,000); in the data active = activity change below about -75%, passing the limit was not always enough; inconclusive = no clear call, values can overlap the other calls;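 also: luminescence divided by OD600 gain over 9 h not by final OD600 alone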
KLK7 zymogen act – proKLK7 (human) activation, primary screen | P49862 | purified proKLK7, EDANS-DABCYL substrate fluorescence; 100% is mature enzyme control, 0% vehicle | activation, % at 7 µM | actives 0.9% (n = 370,000) | AID 652039;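 active = activation above the mean of all tested compounds plus 3 SD, computed per campaign excluding outliers beyond control limits, cut at about 13% in these data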
An asterisk follows results filed as active; ? = inconclusive; / = no result shown.

SMILES | Runt-SMMHC FRET | Wee1 degr inh | Runt-CBFb FRET | RanGTP-Imp inh | AI-2 QS mod | KLK7 zymogen act
C[C@H](CCC(=O)O)[C@H]1CC[C@H]2[C@@H]3[C@@H](O)C[C@@H]4C[C@H](O)CC[C@]4(C)[C@H]3CC[C@]12C | 1.1 | 9.8* | -4.9 | ? | 26.4 | 0.4
Nc1ccc(C(=O)Nc2nc3ccccc3s2)cc1 | 2.5 | 8.9* | 0.4 | 4.0 | 11.3 | -0.6
N#CC1=C(N)Nc2ncnn2C1c1ccc([N+](=O)[O-])cc1 (configuration not stated) | 0.2 | 0.3 | 12.5 | 0.7 | 10.0 | -0.2
CCOC(=O)CN1C(=O)C(CC)Oc2ccccc21 (configuration not stated) | -2.3 | 16.6* | -2.1 | 4.5 | 21.2 | 0.0
N#Cc1c(NC(=O)c2ccccc2)sc2c1CCC2 | 4.4 | 10.7* | 4.9 | 11.9 | 5.2 | 1.2
CC1(C)CNC(=O)c2sc(NC(=O)c3ccccc3Cl)nc2C1 | 2.5 | -0.3 | 1.7 | ? | 40.4 | -0.3
COc1ccc(-c2cc(-c3nnc(-c4ccncc4)o3)c3ccccc3n2)cc1 | 69.5* | -0.4 | 33.7 | 3.1 | 0.2 | -2.9
O=C(CNC(=O)c1cccc(F)c1)N/N=C/c1ccc([N+](=O)[O-])s1 | -4.5 | 1.0 | / | -2.9 | -148.0* | -0.2
Nc1[nH]c(C(=O)c2ccccc2)c(-c2ccc3ccccc3c2)c1C(=O)NCc1ccc(F)cc1 | / | / | / | / | / | 0.7
COc1ccc(C(=O)Nc2c(Cl)cc(Cl)cc2C(=O)N2CCOCC2)cc1 | -0.2 | 8.9* | 1.0 | -1.1 | -1.0 | -0.3
COc1cc(/C=C2\COC/C(=C\c3ccc(O)c(OC)c3)C2=O)ccc1O | -37.5 | -3.5 | -14.2 | -6.0 | 23.0 | 0.8
O=C(/C=C/c1cccc(F)c1)Nc1nccs1 | -2.5 | 4.9 | -0.2 | -1.6 | 6.8 | -0.2
Cn1c(/C=C/c2ccc(Cl)cc2)nc2ccccc2c1=O | / | / | / | 19.7* | 21.7 | -11.3
Cc1cc(/C=C2\Cc3ccccc3C2=O)c(C)n1-c1ccccc1 | 15.9 | 1.0 | 17.0 | 23.5* | 35.2 | -1.0
CN1CCc2cc3c(c4c2[C@H]1[C@H](O)c1ccccc1-4)OCO3 | 78.9 | -5.8 | -149.6 | -2.4 | 13.8 | -2.4
O=C(CSc1nnc(-c2ccc(F)cc2)o1)NC1CCCCC1 | 1.0 | 10.4* | -0.8 | -2.7 | 25.2 | 0.2
C[C@@H]1ON(C)[C@H]2C[C@H]3c4cc(-c5ccc6c(c5)OCO6)ccc4CCN3C[C@@H]12 | / | / | / | / | / | 0.3
O=C(Nc1ccc(S(=O)(=O)Nc2cnc3ccccc3n2)cc1)c1ccc(Cl)cc1Cl | / | / | / | 1.4 | ? | 0.5
O=C(Nc1ccncc1Cl)c1ccncc1 | / | / | / | -2.3 | 13.3 | 0.1
CCc1nc2oc3ccccc3c(=O)c2c(=O)n1-c1ccc(C)cc1 | -3.4 | 2.8 | -1.7 | 2.9 | 30.9 | 0.2
CN1CCN(c2nc3ccccn3c(=O)c2/C=C(\C#N)S(=O)(=O)c2ccc(Cl)cc2)CC1 | 4.8 | 0.8 | 0.0 | 96.7* | 7.8 | 0.3
O=C(NCc1ccccc1)[C@@H]1CCCN1C(=O)[C@H]1CCCN1C(=O)c1cc(F)cc(F)c1 | / | / | / | / | / | 1.1
O=C(COC(=O)c1cnccn1)c1cccc([N+](=O)[O-])c1 | 2.7 | -3.1 | 1.0 | 1.2 | / | -0.6
COCCn1c(=N)c(S(=O)(=O)c2ccc(F)cc2)cc2c(=O)n3ccccc3nc21 | / | / | / | 159.9* | 29.3 | 1.2
Cc1ccc(C(=O)NC(=O)CSc2nncn2C)cc1 | / | / | / | -5.9 | / | -0.5
SMILES | Runt-SMMHC FRET | Wee1 degr inh | Runt-CBFb FRET | RanGTP-Imp inh | AI-2 QS mod | KLK7 zymogen act
CC(C)(C)c1ccc(C(=O)Nc2cccc3c(=O)[nH][nH]c(=O)c23)cc1 | 78.2 | -1.5 | 3.6 | 38.6* | ? | -107.3
CN(C)CCCNc1c2c(nc3cc(-c4cccc(F)c4)nn13)CCC2 | 1.5 | 1.6 | -0.3 | 26.9* | 11.6 | 2.6
CC(C)(C)C1N=C(c2ccc3ccccc3c2)OC1=O (configuration not stated) | / | / | / | / | / | -0.1
Cc1ccc(CSCC(=O)N(C)CC(=O)Nc2ccccc2C(F)(F)F)cc1 | / | / | / | -0.6 | 31.1 | 0.5
COC(=O)CCN(C(=O)c1ccc(C)c([N+](=O)[O-])c1)c1ccccn1 | -2.5 | 10.0* | 0.9 | 2.7 | 18.5 | 0.0
CC(C)CC(C(=O)OCC(=O)Nc1ncc(Cl)cc1Cl)N1C(=O)c2ccccc2C1=O (configuration not stated) | 0.1 | 10.6* | -3.8 | 2.6 | 30.6 | 1.0
Cc1cc(C)cc(Oc2nc3ccccn3c(=O)c2/C=C(\C#N)C(=O)NC2CCS(=O)(=O)C2)c1 (configuration not stated) | 60.2* | -1.0 | 88.1* | ? | 7.2 | 7.2
O=c1[nH]c(C2CCN(S(=O)(=O)c3ccc(F)cc3)CC2)nc2c1nnn2Cc1ccc2c(c1)OCCO2 | / | / | / | 19.3* | 35.4 | -0.2
O=C(CSc1ccccn1)Nc1ccc(NC(=O)CSc2ccccn2)cc1 | -1.0 | -0.4 | -2.0 | 1.6 | 7.4 | -1.0
COc1cccc(OC)c1C(=O)Nc1sc2c(c1C(N)=O)CCN(Cc1ccccc1)C2 | / | / | / | 133.7* | 19.3 | 2.5
O=C(Nc1ccc(NC(=O)C2CC2)cc1)c1cccs1 | / | / | / | 4.5 | 26.5 | 0.5
CCCCc1ccc(NC(=O)CC(C)(C)C)cc1 | 1.1 | -3.3 | -3.2 | 1.1 | -75.8* | 0.2
O=C(CSc1ccccn1)Nc1nonc1[N+](=O)[O-] | / | / | / | 2.7 | -88.5* | -1.1
O=C(NC(=S)NNC(=O)c1cccs1)c1ccc(Br)o1 | 4.8 | -2.9 | 10.5 | 0.6 | -88.2* | -0.5
O=C(O)[C@H]1CCCC[C@H]1C(=O)Nc1ccc(S(=O)(=O)N2CCOCC2)cc1 | / | / | / | 16.6* | 8.9 | -0.3
Cc1cccn2c(=O)c(/C=C(\C#N)S(=O)(=O)c3ccccc3)c(Oc3ccc(Cl)cc3)nc12 | -85.8 | -2.3 | -37.3 | 26.9* | 14.4 | 1.3
CCOc1ccc(NC(=O)CN(C)S(=O)(=O)c2ccc3c(c2)CCC(=O)N3)cc1 | 59.7* | -1.7 | 1.6 | 0.4 | 8.7 | 0.4
COc1ccc(-c2csc(NC(=O)CSc3nc(C)nc4sc(C(=O)O)c(C)c34)n2)cc1 | -5.1 | 2.3 | 8.6 | 1.5 | 52.8 | 0.4
O=C(Nc1ccc(Oc2ccc(NC(=O)c3ccco3)c(NC(=O)c3ccco3)c2)cc1)c1ccco1 | -2.3 | -1.5 | -0.4 | -2.9 | 13.1 | 0.0
